Experiment [1] addresses Tyrosine-protein kinase ABL2 (Homo sapiens) (UniProt P42684). Description: Binding affinity to wild-type human ABL2 (A248 to G542 residues) expressed in bacterial expression system assessed as residual binding level at 1 uM by Kinomescan method relative to control. A digest of the protocol:
(§1)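 KINOMEscan competition binding against 468 purified kinases/mutants, test compound at 1 µM; residual binding relative to control.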

The target in experiment [2] is Activin receptor type-2B (Homo sapiens) (UniProt Q13705). Description: Binding affinity to wild-type human ACVR2B (H169 to D504 residues) expressed in bacterial expression system assessed as residual binding level at 1 uM by Kinomescan method relative to control. A digest of the protocol: as §1
The target of experiment [3] is Calcium/calmodulin-dependent protein kinase type II subunit gamma (Homo sapiens) (UniProt Q13555). Description: Binding affinity to wild-type human partial length CAMK2G (R9 to A303 residues) expressed in bacterial expression system assessed as residual binding level at 1 uM by Kinomescan method relative to control.
Experiment [4] concerns the target Cyclin-dependent kinase 3 (Homo sapiens) (UniProt Q00526). Description: Binding affinity to wild-type human full length CDK3 (M1 to H305 residues) expressed in bacterial expression system assessed as residual binding level at 1 uM by Kinomescan method relative to control. The method, boiled down: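 Single-concentration (1 μM) competition-binding screen run by KINOMEscan against a panel of 468 purified kinases and mutants. The read-out is the relative binding activity of the test compound to each kinase.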

The target of experiment [5] is Casein kinase I isoform alpha (Homo sapiens) (UniProt P48729). Description: Binding affinity to wild-type human partial length CSNK1A1 (M1 to L450 residues) expressed in mammalian expression system assessed as residual binding level at 1 uM by Kinomescan method relative to control. A digest of the protocol:
(§2)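 Kinome-wide competition binding screen against a panel of 468 purified kinases/mutants, with the test compound at a single concentration of 1 μM. Read-out is the relative binding activity of each kinase in the presence of compound.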

Experiment [6] addresses Ephrin type-A receptor 6 (Homo sapiens) (UniProt Q9UF33). Description: Binding affinity to wild-type human partial length EPHA6 (Y700 to E1046 residues) expressed in bacterial expression system assessed as residual binding level at 1 uM by Kinomescan method relative to control. The method, boiled down: as §2
Experiment [7] has as its target Tyrosine-protein kinase Lyn (Homo sapiens) (UniProt P07948). Description: Binding affinity to wild-type human partial length LYN (C219 to Q511 residues) expressed in bacterial expression system assessed as residual binding level at 1 uM by Kinomescan method relative to control.
In experiment [8] the target is Dual specificity mitogen-activated protein kinase kinase 2 (Homo sapiens) (UniProt P36507). Description: Binding affinity to wild-type human full length MEK2 (M1 to V400 residues) expressed in mammalian expression system assessed as residual binding level at 1 uM by Kinomescan method relative to control. The method, boiled down: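 Single-concentration KINOMEscan (DiscoverX) binding screen at 1 μM against a panel of 468 purified kinases and mutants. The read-out is binding relative to control.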

Experiment [9] deals with Mitogen-activated protein kinase kinase kinase 9 (Homo sapiens) (UniProt P80192). Description: Binding affinity to wild-type human partial length MLK1 (V88 to W426 residues) expressed in bacterial expression system assessed as residual binding level at 1 uM by Kinomescan method relative to control.
For experiment [10], the target named is Mitogen-activated protein kinase kinase kinase 11 (Homo sapiens) (UniProt Q16584). Description: Binding affinity to wild-type human partial length MLK3 (I77 to W399 residues) expressed in bacterial expression system assessed as residual binding level at 1 uM by Kinomescan method relative to control.
Experiment [11] has as its target Mitogen-activated protein kinase 12 (Homo sapiens) (UniProt P53778). Description: Binding affinity to wild-type human full length p38-gamma (M1 to L367 residues) expressed in mammalian expression system assessed as residual binding level at 1 uM by Kinomescan method relative to control. The method, boiled down:
as §1

For experiment [12], the target named is Serine/threonine-protein kinase N1 (Homo sapiens) (UniProt Q16512). Description: Binding affinity to wild-type human partial length PKN1 (E598 to C948 residues) expressed in bacterial expression system assessed as residual binding level at 1 uM by Kinomescan method relative to control.
Sequence of Serine/threonine-protein kinase N1 (Homo sapiens) (Q16512 2-942 limits assumed): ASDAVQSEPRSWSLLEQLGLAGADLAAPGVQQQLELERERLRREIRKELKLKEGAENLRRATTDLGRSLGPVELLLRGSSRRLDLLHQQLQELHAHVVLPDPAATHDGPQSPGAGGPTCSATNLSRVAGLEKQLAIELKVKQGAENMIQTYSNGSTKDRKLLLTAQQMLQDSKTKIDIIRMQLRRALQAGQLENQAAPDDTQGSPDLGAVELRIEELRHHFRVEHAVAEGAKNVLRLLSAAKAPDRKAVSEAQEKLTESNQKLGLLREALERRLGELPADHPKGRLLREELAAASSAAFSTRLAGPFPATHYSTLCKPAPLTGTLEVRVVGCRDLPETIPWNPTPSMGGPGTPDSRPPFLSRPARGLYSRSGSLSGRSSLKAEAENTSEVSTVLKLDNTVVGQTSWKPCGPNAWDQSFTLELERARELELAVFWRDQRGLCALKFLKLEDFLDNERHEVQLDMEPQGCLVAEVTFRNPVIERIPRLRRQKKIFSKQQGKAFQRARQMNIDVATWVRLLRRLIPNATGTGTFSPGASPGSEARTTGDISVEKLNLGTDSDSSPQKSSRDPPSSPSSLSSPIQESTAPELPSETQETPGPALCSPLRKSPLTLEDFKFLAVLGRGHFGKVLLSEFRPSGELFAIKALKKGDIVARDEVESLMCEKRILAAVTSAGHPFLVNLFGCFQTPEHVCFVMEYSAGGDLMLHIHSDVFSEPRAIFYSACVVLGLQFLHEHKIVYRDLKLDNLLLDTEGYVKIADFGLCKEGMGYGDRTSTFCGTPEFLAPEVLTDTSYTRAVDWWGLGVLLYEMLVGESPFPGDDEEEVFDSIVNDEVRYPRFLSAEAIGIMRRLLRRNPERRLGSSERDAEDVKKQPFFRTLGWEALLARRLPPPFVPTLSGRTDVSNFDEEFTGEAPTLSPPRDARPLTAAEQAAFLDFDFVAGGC
In experiment [13] the target is Protein kinase C eta type (Homo sapiens) (UniProt P24723). Description: Binding affinity to wild-type human partial length PRKCH (S324 to P683 residues) expressed in bacterial expression system assessed as residual binding level at 1 uM by Kinomescan method relative to control.
The target of experiment [14] is Protein kinase C theta type (Homo sapiens) (UniProt Q04759). Description: Binding affinity to wild-type human partial length PRKCQ (L350 to S706 residues) expressed in bacterial expression system assessed as residual binding level at 1 uM by Kinomescan method relative to control. A digest of the protocol:
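KINOMEscan competition binding against a panel of 468 purified kinases/mutants, compound tested at 1 μM; readout is relative binding activity versus control.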

Experiment [15] addresses Proto-oncogene tyrosine-protein kinase Src (Homo sapiens) (UniProt P12931). Description: Binding affinity to wild-type human partial length SRC (L240 to L536 residues) expressed in bacterial expression system assessed as residual binding level at 1 uM by Kinomescan method relative to control.
In experiment [16] the target is Platelet-derived growth factor receptor beta (Homo sapiens, UniProt P09619). Description: Inhibition of TEL-fused PDGFRbeta (unknown origin) expressed in mouse BA/F3 cells assessed as growth inhibition after 72 hrs by CellTiter-Glo or CCK-8 assay. The class given is cell-based. The method, boiled down:
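Parental BaF3 or IL-3-independent TEL-kinase BaF3 lines, made by retroviral infection and puromycin selection, grown in RPMI 1640 with 10% FBS. Cells seeded at 1–3 × 10^4 cells/mL with serial compound concentrations for 72 h. Viability read by CellTiter-Glo luminescence or CCK-8 absorbance at 450/655 nm and normalised to DMSO. GI50 obtained by triplicate testing with linear regression. Selectivity is the ratio of the two GI50 values.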

Experiment [17] deals with EOL1. Description: Antiproliferative activity against human EOL-1 cells after 72 hrs by CellTiter-Glo or CCK-8 assay. In kind it is functional. The following applies: EOL1, 72 h. The method, boiled down: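 Cells in RPMI 1640 with 10% FBS at 37 °C, 5% CO2, seeded at 1–3 × 10^4 cells/mL with serial compound dilutions for 72 h. Viability read by CellTiter-Glo luminescence or CCK-8 absorbance (450/655 nm), normalized to DMSO control.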
(ATP-based viability assays read luminescence as a measure of living cells.)

The test system of experiment [18] is EOL1. Description: Antitumor activity against human EOL-1 cells xenografted in nu/nu mouse assessed as tumor growth inhibition at 50 mg/kg/day, ip. The class given is functional. To be noted: read-out: TGI. The method, boiled down: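 Female nu/nu mice (6 weeks) given subcutaneous right-flank injection of 5 million EOL-1 cells in PBS/Matrigel 1:1. At 200–400 mm3 tumors, randomized to groups of 6 and dosed daily i.p. for 14 days at 25, 50 or 100 mg/kg/d in 0.5% methylcellulose/0.4% Tween80. Tumor volume = W²×L/2, measured daily.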
(In xenograft studies the graft and the host belong to different species.)

In experiment [19] the target is Platelet-derived growth factor receptor alpha (Homo sapiens, UniProt P16234). Description: Inhibition of PDGFRalpha in human EOL-1 cells assessed as decrease in ERK1/2 phosphorylation at T202/Y204 residues up to 300 nM after 2 hrs by Western blot analysis. The class given is cell-based.

The source made the active and inactive calls. No cut-off for these calls is given here.

Sequence of Ephrin type-A receptor 6 (Homo sapiens) (Q9UF33 whole entry, the tested form may be a part): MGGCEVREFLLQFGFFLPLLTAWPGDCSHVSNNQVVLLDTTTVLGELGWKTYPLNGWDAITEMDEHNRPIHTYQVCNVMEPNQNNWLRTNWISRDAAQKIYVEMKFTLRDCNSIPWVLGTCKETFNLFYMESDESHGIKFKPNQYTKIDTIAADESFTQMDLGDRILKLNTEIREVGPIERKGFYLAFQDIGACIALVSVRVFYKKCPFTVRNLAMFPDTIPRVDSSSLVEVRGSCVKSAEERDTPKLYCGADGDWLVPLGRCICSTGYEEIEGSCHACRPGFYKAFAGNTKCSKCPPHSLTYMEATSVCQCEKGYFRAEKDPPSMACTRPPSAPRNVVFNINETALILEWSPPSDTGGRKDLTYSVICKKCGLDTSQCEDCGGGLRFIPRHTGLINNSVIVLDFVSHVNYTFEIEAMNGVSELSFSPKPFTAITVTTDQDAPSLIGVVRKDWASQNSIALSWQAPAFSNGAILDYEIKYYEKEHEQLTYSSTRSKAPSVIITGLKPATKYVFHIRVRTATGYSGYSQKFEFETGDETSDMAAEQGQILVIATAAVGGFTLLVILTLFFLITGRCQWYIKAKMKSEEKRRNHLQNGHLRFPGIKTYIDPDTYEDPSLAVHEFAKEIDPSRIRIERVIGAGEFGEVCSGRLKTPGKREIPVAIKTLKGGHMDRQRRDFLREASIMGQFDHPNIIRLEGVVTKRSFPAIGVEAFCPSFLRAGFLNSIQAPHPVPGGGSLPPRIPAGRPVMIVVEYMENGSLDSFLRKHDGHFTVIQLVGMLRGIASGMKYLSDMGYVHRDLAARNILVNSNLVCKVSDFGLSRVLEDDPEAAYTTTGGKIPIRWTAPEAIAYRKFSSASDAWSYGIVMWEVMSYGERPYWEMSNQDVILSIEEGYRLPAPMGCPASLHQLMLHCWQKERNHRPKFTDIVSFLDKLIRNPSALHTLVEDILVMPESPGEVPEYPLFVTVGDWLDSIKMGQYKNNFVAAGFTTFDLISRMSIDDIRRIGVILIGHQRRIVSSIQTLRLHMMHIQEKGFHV
Sequence of Platelet-derived growth factor receptor beta (P09619 whole entry, the tested form may be a part): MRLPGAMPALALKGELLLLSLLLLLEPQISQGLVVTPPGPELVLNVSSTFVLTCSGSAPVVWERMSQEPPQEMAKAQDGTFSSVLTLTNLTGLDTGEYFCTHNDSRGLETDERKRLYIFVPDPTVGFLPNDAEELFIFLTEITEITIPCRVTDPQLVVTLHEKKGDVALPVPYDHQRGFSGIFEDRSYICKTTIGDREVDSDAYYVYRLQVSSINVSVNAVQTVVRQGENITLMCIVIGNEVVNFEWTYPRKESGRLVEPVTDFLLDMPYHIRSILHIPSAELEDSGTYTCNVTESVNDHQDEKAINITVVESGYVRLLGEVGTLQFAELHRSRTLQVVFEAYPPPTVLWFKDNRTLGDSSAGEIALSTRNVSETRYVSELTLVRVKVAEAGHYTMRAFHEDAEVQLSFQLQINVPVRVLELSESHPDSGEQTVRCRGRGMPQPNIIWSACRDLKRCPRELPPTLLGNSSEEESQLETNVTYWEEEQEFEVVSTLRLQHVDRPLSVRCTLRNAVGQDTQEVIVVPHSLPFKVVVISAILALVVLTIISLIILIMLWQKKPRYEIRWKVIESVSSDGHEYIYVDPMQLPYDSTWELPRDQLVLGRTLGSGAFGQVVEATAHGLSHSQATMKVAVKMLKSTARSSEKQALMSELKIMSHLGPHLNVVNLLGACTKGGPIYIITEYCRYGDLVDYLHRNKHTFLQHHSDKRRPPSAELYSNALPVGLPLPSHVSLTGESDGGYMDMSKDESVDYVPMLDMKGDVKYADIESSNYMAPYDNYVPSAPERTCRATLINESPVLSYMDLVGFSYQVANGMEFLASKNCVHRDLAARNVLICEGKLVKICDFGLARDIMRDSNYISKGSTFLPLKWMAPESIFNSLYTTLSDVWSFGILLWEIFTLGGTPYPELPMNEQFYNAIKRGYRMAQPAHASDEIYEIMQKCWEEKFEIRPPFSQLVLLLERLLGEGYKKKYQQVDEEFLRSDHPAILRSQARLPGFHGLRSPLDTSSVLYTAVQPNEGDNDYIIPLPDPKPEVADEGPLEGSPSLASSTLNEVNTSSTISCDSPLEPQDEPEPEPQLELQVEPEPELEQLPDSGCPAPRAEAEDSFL
Sequence of Proto-oncogene tyrosine-protein kinase Src (Homo sapiens) (P12931 2-536 limits assumed): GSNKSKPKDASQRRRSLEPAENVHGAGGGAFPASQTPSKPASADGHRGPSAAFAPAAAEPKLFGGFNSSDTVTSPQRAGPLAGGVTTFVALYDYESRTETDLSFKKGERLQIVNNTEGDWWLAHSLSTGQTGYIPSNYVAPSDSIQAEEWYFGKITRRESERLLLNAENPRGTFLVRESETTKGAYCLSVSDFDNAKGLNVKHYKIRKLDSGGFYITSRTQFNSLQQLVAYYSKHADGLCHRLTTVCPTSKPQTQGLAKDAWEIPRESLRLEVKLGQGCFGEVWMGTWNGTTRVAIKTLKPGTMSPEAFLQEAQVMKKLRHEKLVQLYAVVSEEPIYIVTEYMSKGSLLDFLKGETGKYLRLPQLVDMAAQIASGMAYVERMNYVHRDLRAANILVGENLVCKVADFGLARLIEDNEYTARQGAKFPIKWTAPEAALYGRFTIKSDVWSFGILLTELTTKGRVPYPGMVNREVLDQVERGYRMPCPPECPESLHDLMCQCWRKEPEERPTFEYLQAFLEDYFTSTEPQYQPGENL
Sequence of Mitogen-activated protein kinase 12 (Homo sapiens) (P53778 whole entry, the tested form may be a part): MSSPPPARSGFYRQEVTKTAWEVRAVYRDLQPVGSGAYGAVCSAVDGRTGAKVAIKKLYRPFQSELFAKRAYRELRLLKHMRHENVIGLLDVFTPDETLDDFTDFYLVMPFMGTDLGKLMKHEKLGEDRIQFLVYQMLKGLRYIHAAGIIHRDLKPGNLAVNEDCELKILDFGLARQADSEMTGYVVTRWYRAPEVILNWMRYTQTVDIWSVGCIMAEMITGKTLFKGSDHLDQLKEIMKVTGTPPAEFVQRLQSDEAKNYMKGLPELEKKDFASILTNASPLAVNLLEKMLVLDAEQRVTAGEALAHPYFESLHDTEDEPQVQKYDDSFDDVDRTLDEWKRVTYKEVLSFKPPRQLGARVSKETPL
Sequence of Cyclin-dependent kinase 3 (Homo sapiens) (Q00526 whole entry, looked up, the tested form may be a part): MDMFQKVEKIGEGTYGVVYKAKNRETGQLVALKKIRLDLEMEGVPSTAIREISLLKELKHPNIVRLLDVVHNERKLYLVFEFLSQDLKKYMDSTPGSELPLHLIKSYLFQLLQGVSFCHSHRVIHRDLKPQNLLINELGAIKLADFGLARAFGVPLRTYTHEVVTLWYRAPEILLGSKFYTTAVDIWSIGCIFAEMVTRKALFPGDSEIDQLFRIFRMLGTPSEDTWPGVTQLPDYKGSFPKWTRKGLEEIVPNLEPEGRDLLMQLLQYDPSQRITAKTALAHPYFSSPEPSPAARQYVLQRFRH
Sequence of Tyrosine-protein kinase Lyn (Homo sapiens) (P07948 2-512 limits assumed): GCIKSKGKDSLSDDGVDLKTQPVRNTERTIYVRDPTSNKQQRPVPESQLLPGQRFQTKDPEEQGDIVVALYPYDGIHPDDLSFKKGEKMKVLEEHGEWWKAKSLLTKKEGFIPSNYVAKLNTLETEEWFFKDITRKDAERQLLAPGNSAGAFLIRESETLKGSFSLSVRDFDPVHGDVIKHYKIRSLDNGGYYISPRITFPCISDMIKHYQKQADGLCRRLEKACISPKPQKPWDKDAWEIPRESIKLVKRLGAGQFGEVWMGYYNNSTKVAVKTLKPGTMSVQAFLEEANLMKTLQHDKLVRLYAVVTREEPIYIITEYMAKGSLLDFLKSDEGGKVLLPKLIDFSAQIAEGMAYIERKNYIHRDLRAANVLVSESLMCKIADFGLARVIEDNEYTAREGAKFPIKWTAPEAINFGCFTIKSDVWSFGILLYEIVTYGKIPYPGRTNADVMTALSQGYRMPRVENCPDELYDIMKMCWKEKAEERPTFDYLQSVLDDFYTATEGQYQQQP

Turning to `Cc1ccc(NC(=O)c2ccc(CN(CCN(C)C)C(=O)c3cccnc3)cc2)cc1Nc1nccc(-c2cccnc2)n1`, the Activity in experiment [1] turned out to be 69%; in experiment [2], 89%; in experiment [3], 93%; in [4], 85%; in experiment [5] it was 87%; in experiment [6], 92%. Besides, the Activity in [7] stood at 97%; in experiment [8], 86%; in experiment [9], 88%; in experiment [10], 100%; in experiment [11] it was 69%; in experiment [12], 100%. The Activity in [13] worked out at 86%; in experiment [14], 83%; in experiment [15], 100%. For the same compound, the GI50 (as a rule, the concentration at which growth is held to half of that of the control) in [16] was 2900 nM; in [17], less than 1 nM. Moreover, in experiment [18], the inhibition in vivo at 50 mg/kg/day was found to be 95.4%. The inhibition result in experiment [19] is “Active”.

Source of the values: ChEMBL document CHEMBL4229344 (Eur J Med Chem, 2018).
